Source: ChEMBL document CHEMBL1157001, “Synthesis and antibacterial evaluation of isoxazolinyl oxazolidinones: Search for potent antibacterial” (2009)
Converted amounts (≈) assume the structure as drawn. The source made the active and inactive calls. The calls are words filed in the database; no cut-off is given here.

Experiments:
Pseudomonas aeruginosa = assay: Antibacterial activity against Pseudomonas aeruginosa ATCC BAA427 after 24 hrs; format: functional, organism-based
Outline: (§1)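 Broth microdilution MIC per NCCLS protocol in Mueller Hinton broth. Strains grown on nutrient agar at 37 °C for 24 h, then suspended in normal saline with 0.05% Tween 20. Inoculum was a McFarland-matched suspension diluted into medium. Compounds were dissolved in DMSO at 1 mg/mL stock and serially twofold diluted, top concentration 50 µg/mL. Plates incubated 35 °C, moist dark chamber, 24 h. MIC read spectrophotometrically.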

Staphylococcus aureus [1] = assay: Antibacterial activity against methicillin-resistant Staphylococcus aureus ATCC 70069 after 24 hrs; format: functional; settings: ATCC 70069, 24 h
Streptococcus pyogenes = assay: Antibacterial activity against Streptococcus pyogenes after 24 hrs; format: functional; outline: as §1
Staphylococcus aureus [2] = assay: Antibacterial activity against […] Staphylococcus aureus ATCC 29213 after 24 hrs; format: functional; settings: ATCC 29213, 24 h
Staphylococcus aureus [3] = assay: Antibacterial activity against floxacin and methicillin-resistant Staphylococcus aureus ATCC 25923 after 24 hrs; format: functional; settings: ATCC 25923, 24 h
Klebsiella pneumoniae = assay: Antibacterial activity against Klebsiella pneumoniae ATCC 27736 after 24 hrs; format: functional; settings: ATCC 27736, 24 h; outline: as §1
Escherichia coli = assay: Antibacterial activity against Escherichia coli ATCC 9637 after 24 hrs; format: functional, organism-based; outline: as §1
Enterococcus faecalis = assay: Antibacterial activity against Enterococcus faecalis MTCC 439 after 24 hrs; format: functional; settings: MTCC 439, 24 h; outline: as §1
Bacillus cereus = assay: Antibacterial activity against Bacillus cereus MTCC 430 after 24 hrs; format: functional; settings: MTCC 430, 24 h; outline: as §1

In the case of `CC(=O)NC[C@H]1CN(c2ccc(N3CCN(C(=O)C4CC(c5ccc(Cl)c(Cl)c5)=NO4)CC3)c(F)c2)C(=O)O1` (mixture of isomers), the Activity (Pseudomonas aeruginosa) is reported as “inactive”, the MIC (Staphylococcus aureus [1]) is reported as 0.329 µM and the MIC (Streptococcus pyogenes) is reported as 0.329 µM. The MIC (Staphylococcus aureus [2]) was 2.7 µM, the MIC (Staphylococcus aureus [3]) was 0.329 µM and the MIC (Klebsiella pneumoniae) was 0.329 µM. The Activity (Escherichia coli) was “inactive”, the MIC (Enterococcus faecalis) was 0.329 µM and the MIC (Bacillus cereus) was 0.156 µM.
In the case of `CC(=O)NC[C@H]1CN(c2ccc(N3CCN(C(=O)C4CC(c5cccc(C(F)(F)F)c5)=NO4)CC3)c(F)c2)C(=O)O1` (mixture of isomers), the Activity (Pseudomonas aeruginosa) is reported as “inactive”, the MIC (Staphylococcus aureus [1]) is reported as 1.35 µM and the MIC (Streptococcus pyogenes) is reported as 1.35 µM. For the same molecule, the MIC (Staphylococcus aureus [2]) was 2.7 µM, the MIC (Staphylococcus aureus [3]) was 1.35 µM and the MIC (Klebsiella pneumoniae) was 2.7 µM. The Activity (Escherichia coli) was “inactive”, the MIC (Enterococcus faecalis) was 1.35 µM and the MIC (Bacillus cereus) was 1.35 µM.
In the case of `CC(=O)NC[C@H]1CN(c2ccc(N3CCN(C(=O)C4CC(c5ccc(C(F)(F)F)cc5)=NO4)CC3)c(F)c2)C(=O)O1` (mixture of isomers), the Activity (Pseudomonas aeruginosa) is reported as “inactive”, the MIC (Staphylococcus aureus [1]) is reported as 0.676 µM and the MIC (Streptococcus pyogenes) is reported as 0.676 µM. The MIC (Staphylococcus aureus [2]) was 2.7 µM, the MIC (Staphylococcus aureus [3]) was 0.676 µM and the MIC (Klebsiella pneumoniae) was 0.676 µM. For the same molecule, the Activity (Escherichia coli) was “inactive”, the MIC (Enterococcus faecalis) was 0.329 µM and the MIC (Bacillus cereus) was 0.676 µM.
In the case of `CC(=O)NC[C@H]1CN(c2ccc(N3CCN(C(=O)C4CC(c5ccccc5)=NO4)CC3)c(F)c2)C(=O)O1` (mixture of isomers), the Activity (Pseudomonas aeruginosa) is reported as “inactive”, the MIC (Staphylococcus aureus [1]) is reported as 24.6 µM and the MIC (Streptococcus pyogenes) is reported as 24.6 µM. For the same molecule, the MIC (Staphylococcus aureus [2]) was 24.6 µM, the MIC (Staphylococcus aureus [3]) was 24.6 µM and the MIC (Klebsiella pneumoniae) was 24.6 µM. The Activity (Escherichia coli) was “inactive”, the MIC (Enterococcus faecalis) was 24.6 µM and the MIC (Bacillus cereus) was 24.6 µM.
For `CC(=O)NC[C@H]1CN(c2ccc(N3CCN(C(=O)C4CC(c5cccs5)=NO4)CC3)c(F)c2)C(=O)O1` (mixture of isomers), the Activity (Pseudomonas aeruginosa) was “inactive”, the MIC (Staphylococcus aureus [1]) was 24.3 µM and the MIC (Streptococcus pyogenes) was 12.1 µM. The MIC (Staphylococcus aureus [2]) was 24.3 µM, the MIC (Staphylococcus aureus [3]) was 6.06 µM and the MIC (Klebsiella pneumoniae) was 6.06 µM. The Activity (Escherichia coli) was “inactive”, the MIC (Enterococcus faecalis) was 24.3 µM and the MIC (Bacillus cereus) was 6.06 µM.
For `CC(=O)NC[C@H]1CN(c2ccc(N3CCN(C(=O)C4CC(c5ccsc5)=NO4)CC3)c(F)c2)C(=O)O1` (mixture of isomers), the Activity (Pseudomonas aeruginosa) was “inactive”, the MIC (Staphylococcus aureus [1]) was 6.06 µM and the MIC (Streptococcus pyogenes) was 12.1 µM. It also gave an MIC (Staphylococcus aureus [2]) of 24.3 µM, an MIC (Staphylococcus aureus [3]) of 12.1 µM and an MIC (Klebsiella pneumoniae) of 6.06 µM. For the same molecule, the Activity (Escherichia coli) was “inactive”, the MIC (Enterococcus faecalis) was 12.1 µM and the MIC (Bacillus cereus) was 12.1 µM.
With `CC(=O)NC[C@H]1CN(c2ccc(N3CCN(C(=O)C4CC(c5ccccn5)=NO4)CC3)c(F)c2)C(=O)O1` (mixture of isomers) the Activity (Pseudomonas aeruginosa) was “inactive”, the MIC (Staphylococcus aureus [1]) was 1.53 µM and the MIC (Streptococcus pyogenes) was 0.372 µM. It also gave an MIC (Staphylococcus aureus [2]) of 1.53 µM, an MIC (Staphylococcus aureus [3]) of 0.765 µM and an MIC (Klebsiella pneumoniae) of 0.765 µM. The Activity (Escherichia coli) was “inactive”, the MIC (Enterococcus faecalis) was 0.372 µM and the MIC (Bacillus cereus) was 0.765 µM.
With `CC(=O)NC[C@H]1CN(c2ccc(N3CCN(C(=O)C4CC(c5ccc(F)cc5)=NO4)CC3)c(F)c2)C(=O)O1` (mixture of isomers) the Activity (Pseudomonas aeruginosa) was “inactive”, the MIC (Staphylococcus aureus [1]) was 0.74 µM and the MIC (Streptococcus pyogenes) was 0.74 µM. For the same molecule, the MIC (Staphylococcus aureus [2]) was 0.74 µM, the MIC (Staphylococcus aureus [3]) was 0.74 µM and the MIC (Klebsiella pneumoniae) was 1.48 µM. The Activity (Escherichia coli) was “inactive”, the MIC (Enterococcus faecalis) was 0.74 µM and the MIC (Bacillus cereus) was 0.74 µM.
With `CC(=O)NC[C@H]1CN(c2ccc(N3CCN(C(=O)C4CC(c5ccc(Cl)cc5)=NO4)CC3)c(F)c2)C(=O)O1` (mixture of isomers) the Activity (Pseudomonas aeruginosa) was “inactive”, the MIC (Staphylococcus aureus [1]) was 0.35 µM and the MIC (Streptococcus pyogenes) was 0.349 µM. It also gave an MIC (Staphylococcus aureus [2]) of 2.87 µM, an MIC (Staphylococcus aureus [3]) of 0.166 µM and an MIC (Klebsiella pneumoniae) of 0.166 µM. The Activity (Escherichia coli) was “inactive”, the MIC (Enterococcus faecalis) was 0.35 µM and the MIC (Bacillus cereus) was 0.35 µM.
For `COc1ccc(C2=NOC(C(=O)N3CCN(c4ccc(N5C[C@H](CNC(C)=O)OC5=O)cc4F)CC3)C2)cc1O` (mixture of isomers), the Activity (Pseudomonas aeruginosa) was “inactive”, the MIC (Staphylococcus aureus [1]) was 0.703 µM and the MIC (Streptococcus pyogenes) was 0.703 µM. It also gave an MIC (Staphylococcus aureus [2]) of 0.703 µM, an MIC (Staphylococcus aureus [3]) of 0.342 µM and an MIC (Klebsiella pneumoniae) of 0.342 µM. For the same molecule, the Activity (Escherichia coli) was “inactive”, the MIC (Enterococcus faecalis) was 0.342 µM and the MIC (Bacillus cereus) was 0.342 µM.
With `CC(=O)NC[C@H]1CN(c2ccc(N3CCN(C(=O)C4CC(c5ccc6c(c5)OCO6)=NO4)CC3)c(F)c2)C(=O)O1` (mixture of isomers) the Activity (Pseudomonas aeruginosa) was “inactive”, the MIC (Staphylococcus aureus [1]) was 0.344 µM and the MIC (Streptococcus pyogenes) was 0.344 µM. For the same molecule, the MIC (Staphylococcus aureus [2]) was 2.82 µM, the MIC (Staphylococcus aureus [3]) was 0.163 µM and the MIC (Klebsiella pneumoniae) was 0.163 µM. The Activity (Escherichia coli) was “inactive”, the MIC (Enterococcus faecalis) was 0.344 µM and the MIC (Bacillus cereus) was 0.344 µM.
`CC(=O)NC[C@H]1CN(c2ccc(N3CCN(C(=O)C4CC(c5ccc(C)cc5)=NO4)CC3)c(F)c2)C(=O)O1` (mixture of isomers) was tested, and the Activity (Pseudomonas aeruginosa) was “inactive”, the MIC (Staphylococcus aureus [1]) was 1.49 µM and the MIC (Streptococcus pyogenes) was 0.746 µM. The MIC (Staphylococcus aureus [2]) was 2.98 µM, the MIC (Staphylococcus aureus [3]) was 0.363 µM and the MIC (Klebsiella pneumoniae) was 0.363 µM. For the same molecule, the Activity (Escherichia coli) was “inactive”, the MIC (Enterococcus faecalis) was 0.746 µM and the MIC (Bacillus cereus) was 0.363 µM.
For `CC(=O)NC[C@H]1CN(c2ccc(N3CCN(C(=O)C4CC(c5cccc([N+](=O)[O-])c5)=NO4)CC3)c(F)c2)C(=O)O1` (mixture of isomers), the Activity (Pseudomonas aeruginosa) was “inactive”, the MIC (Staphylococcus aureus [1]) was 0.704 µM and the MIC (Streptococcus pyogenes) was 0.704 µM. It also gave an MIC (Staphylococcus aureus [2]) of 0.704 µM, an MIC (Staphylococcus aureus [3]) of 0.343 µM and an MIC (Klebsiella pneumoniae) of 0.704 µM. The Activity (Escherichia coli) was “inactive”, the MIC (Enterococcus faecalis) was 0.0866 µM and the MIC (Bacillus cereus) was 0.162 µM.
For `CC(=O)NC[C@H]1CN(c2ccc(N3CCN(C(=O)C4CC(c5ccco5)=NO4)CC3)c(F)c2)C(=O)O1` (mixture of isomers), the Activity (Pseudomonas aeruginosa) was “inactive”, the MIC (Staphylococcus aureus [1]) was 1.56 µM and the MIC (Streptococcus pyogenes) was 0.781 µM. It also gave an MIC (Staphylococcus aureus [2]) of 6.25 µM, an MIC (Staphylococcus aureus [3]) of 0.781 µM and an MIC (Klebsiella pneumoniae) of 1.56 µM. For the same molecule, the Activity (Escherichia coli) was “inactive”, the MIC (Enterococcus faecalis) was 0.781 µM and the MIC (Bacillus cereus) was 1.56 µM.
`CC(=O)NC[C@H]1CN(c2ccc(N3CCN(C(=O)C4CC(c5ccc(F)c(F)c5)=NO4)CC3)c(F)c2)C(=O)O1` (mixture of isomers) was tested, and the Activity (Pseudomonas aeruginosa) was “inactive”, the MIC (Staphylococcus aureus [1]) was 0.349 µM and the MIC (Streptococcus pyogenes) was 0.349 µM. For the same molecule, the MIC (Staphylococcus aureus [2]) was 0.716 µM, the MIC (Staphylococcus aureus [3]) was 0.349 µM and the MIC (Klebsiella pneumoniae) was 0.716 µM. The Activity (Escherichia coli) was “inactive”, the MIC (Enterococcus faecalis) was 0.349 µM and the MIC (Bacillus cereus) was 0.349 µM.
For `CC(=O)NC[C@H]1CN(c2ccc(N3CCOCC3)c(F)c2)C(=O)O1` [LINEZOLID], the MIC (Staphylococcus aureus [1]) was 4.63 µM (≈ 1.56 µg/mL), the MIC (Streptococcus pyogenes) was 4.63 µM (≈ 1.56 µg/mL) and the MIC (Staphylococcus aureus [2]) was 9.26 µM (≈ 3.12 µg/mL). It also gave an MIC (Staphylococcus aureus [3]) of 4.63 µM (≈ 1.56 µg/mL), an MIC (Klebsiella pneumoniae) of 4.63 µM (≈ 1.56 µg/mL) and an MIC (Enterococcus faecalis) of 9.26 µM (≈ 3.12 µg/mL). It also gave an MIC (Bacillus cereus) of 2.31 µM (≈ 0.781 µg/mL).
With `CN[C@H](CC(C)C)C(=O)N[C@H]1C(=O)N[C@@H](CC(N)=O)C(=O)N[C@H]2C(=O)N[C@H]3C(=O)N[C@H](C(=O)N[C@H](C(=O)O)c4cc(O)cc(O)c4-c4cc3ccc4O)[C@H](O)c3ccc(c(Cl)c3)Oc3cc2cc(c3O[C@@H]2O[C@H](CO)[C@@H](O)[C@H](O)[C@H]2O[C@H]2C[C@](C)(N)[C@H](O)[C@H](C)O2)Oc2ccc(cc2Cl)[C@H]1O` [VANCOMYCIN] the MIC (Staphylococcus aureus [1]) was 4.21 µM (≈ 6.1 µg/mL), the MIC (Streptococcus pyogenes) was 0.262 µM (≈ 0.38 µg/mL) and the MIC (Staphylococcus aureus [2]) was 1.05 µM (≈ 1.52 µg/mL). For the same molecule, the MIC (Staphylococcus aureus [3]) was 0.262 µM (≈ 0.38 µg/mL), the MIC (Klebsiella pneumoniae) was 0.262 µM (≈ 0.38 µg/mL) and the MIC (Enterococcus faecalis) was 0.525 µM (≈ 0.761 µg/mL). For the same molecule, the MIC (Bacillus cereus) was 0.128 µM (≈ 0.185 µg/mL).
